# High-throughput results: PubChem BioAssay, Broad Institute
# HIF activator = HIF pathway transcriptional activation | U2OS HRE-luciferase reporter, luminescence; normalized: DMSO 0%, desferrioxamine 100% | activation, % at 7.5 µM (by protocol) | AID 1910 | hit rate 0.32% among 300,000;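 active = mean activation of at least 10% of the iron chelator positive control signal, with at least half of replicates also reaching 10%; inconclusive = mean and replicate majority disagree about reaching 10%; inactive = mean and most replicates under 10%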
# Calb FLC = affects C. albicans growth with fluconazole; hit rate 0.57% among 300,000; C. albicans CaCi-2 (fluconazole-resistant clinical isolate) + fluconazole, Alamar Blue growth, 48 h; AID 1979; growth inhibition, % (no concentration beside the values);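 active = growth inhibition above about 58% in most replicates, limit read from the data, passing the limit was not always enough; inconclusive = exactly half the replicates above a set limit; inactive = most replicates below a set limit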;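 note: all wells also contain fluconazole at 8 µg/ml as a sub-toxic cotreatment; 0% = median of DMSO wells and 100% = median of geldanamycin control wells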
# PolyA inh = blocks polyadenylation in yeast reporter cells; activity score, % at 12 µM; hit rate 0.02% among 300,000; S. cerevisiae SKY197-pL101 polyadenylation reporter, beta-gal luminescence; efflux-impaired pdr1/pdr3 knockout yeast; score 100 = 6 SD above DMSO;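 active = lowest replicate activity score at least 50, where 100 means six control SD above control mean; inconclusive = lowest score under 50 but half or more replicates reach 50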;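 note: yeast exposed to compound for 9 h at 30 °C; higher score means more reporter readthrough which indicates perturbed polyadenylation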
# T cruzi inh = blocks replication of Trypanosoma cruzi; T. cruzi beta-gal in NIH3T3, luminescence, 90 h; hit rate 1.4% among 300,000; inhibition, % (concentration not given with the values);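 active = mean inhibition across valid replicates above about 55%, limit read from the data; inconclusive = mean below that limit but half or more replicates reach it; inactive = mean below it, under half of replicates reach it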;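 note: signal also drops with host cell toxicity which is not excluded here; 0% = plate median of DMSO wells and 100% = zero luminescence signal; higher percent means less beta-gal luminescence so fewer parasites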
#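 Read-out: Parasite load inhibition, % | Test system: Mouse NIH/3T3 fibroblasts infected with β-gal-expressing T. cruzi Tulahuen C4 | Amount: 5,000 cells/well | Medium: DMEM, 2% fetal bovine serum | Signal: GalScreen β-gal luminescence, detergent lysis, 60 min | Timing: 3 h attach, ≥90 h co-culture | Also added: Tulahuen C4 trypomastigotes, 5000/well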
# Beta apoptosis = blocks beta cell apoptosis; INS-1E cytokine-induced death, ATP luminescence, 48 h; percent of positive-control rescue, neutral wells zero; protection from apoptosis, % (test concentration not listed); hit rate 0.8% among 300,000;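 active = Every replicate reaches about 75%, or at least half do and their mean reaches it too, limit read from the data; inconclusive = At least half of replicates reach the limit but their mean does not; inactive = Under half of replicates reach the limit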;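 note: 0% = cytokine-treated negative control wells and 100% = positive control rescue; higher means more ATP so stronger rescue from cytokine killing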
# CSC inhib = cancer stem cell inhibition; hit rate 1.1% among 300,000; inhibition, % at 7.5 µM; AID 2717; cancer stem cell-like cells viability, luminescence; in the data active = inhibition above about 75%; inconclusive = no clear call, values can overlap the other calls; tested in HMLE shEcad cells
# * marks the source's active call; other numbers are inactive results; ? = inconclusive; . = no result given. Shown are actives, neighbours in structure and some others; about 3.1% of the full set was active somewhere.
SMILES,HIF activator,Calb FLC,PolyA inh,T cruzi inh,Beta apoptosis,CSC inhib
COc1ccc(N2CCN(C(=O)CSc3ncnc4scc(-c5ccc(C)cc5)c34)CC2)cc1,-0.1,-15.3,10.1,75.8*,4.7,2.7
CN(C)CCOc1ccc(-c2c(-c3ccsc3)sc3ccccc23)cc1,.,.,.,.,1.2,103.8*
CS(=O)(=O)Nc1cccc2cccnc12,.,.,.,.,3.6,-10.1
NC(=O)c1ccc(NC(=O)COC(=O)C2COc3ccccc3O2)cc1 (stereo unspecified),.,.,.,.,-1.3,-12.9
O=S1(=O)Nc2c(ccc3cccnc23)-c2ccccc21,1.5,8.6,-86.8,72.0*,30.9,95.5*
O=C(Nc1nccs1)c1ccc(COc2ccc(F)cc2)o1,2.9,5.6,-4.5,-16.8,1.2,25.7
O=C(NCc1cccnc1)c1ccc(COc2ccccc2Cl)cc1,0.4,34.0,4.2,0.2,102.9*,7.5
COc1ccc(-c2cc(C(=O)Nc3c(F)cc(F)cc3Br)no2)cc1,1.1,0.6,5.0,24.6,-11.0,0.4
COc1cccc(CNC(=O)CCC2CCCN(C(=O)Cc3ccccc3F)C2)c1 (stereo unspecified),-0.5,-8.2,-4.4,11.3,-2.9,-15.6
CC(CC(=O)Nc1ncc([N+](=O)[O-])s1)c1ccccc1 (stereo unspecified),.,92.2*,.,.,40.7,22.9
COC(=O)c1cc(S(=O)(=O)NCc2ccccc2OC)cn1C,71.0*,5.8,4.3,-13.6,1.1,6.1
O=C1c2c(O)ccc(O)c2C(=O)c2c(NCCNCCO)ccc(NCCNCCO)c21,.,.,.,.,66.8,97.0*
CC1(C)[C@@H](O)CC[C@]2(C)C3C(O)C=C4[C@H]5C[C@@](C)(CO)CC[C@]5(C)CC[C@]4(C)[C@]3(C)CC[C@@H]12 (stereo partly specified),0.1,7.2,-20.8,-7.5,-0.7,125.7*
COc1ccc(C2=NS(=O)(=O)N(C)C(C(=O)Nc3ccc(C(C)=O)cc3)=C2)cc1OC,-0.5,-3.0,8.3,3.7,3.3,-5.5
c1ccc(CSc2ccc(-c3ccccn3)nn2)cc1,10.1*,0.6,-20.6,57.8*,86.6*,86.2*
CN1CCN(C(CNC(=O)C(=O)Nc2ccc3c(c2)OCCO3)c2ccc(F)cc2)CC1 (stereo unspecified),-0.2,8.0,4.0,61.8*,-1.2,-7.0
COc1ccc(/C=N/Nc2ncnc3sc4c(c23)CCCC4)cc1OC,10.5*,2.9,-17.8,9.4,-6.6,25.3
CCC(C)NC(=O)CNC(=S)N(Cc1ccccc1)Cc1cccnc1 (stereo unspecified),-0.3,-6.6,-12.4,49.9,4.4,-7.2
CC1=NN(c2nc(-c3ccc(C)cc3)cs2)C(=O)C1N=Nc1cccc(O)c1 (stereo unspecified),0.3,45.6,-9.2,18.1,3.5,-15.8
Cc1ccc2nc(N(CCCN(C)C)C(=O)c3ccc(S(=O)(=O)N4CCOCC4)cc3)sc2c1,-1.7,-0.8,6.7,59.7*,4.9,0.1
Cc1nnc(-c2ccccc2)nc1N(C)C,701.5*,1.9,-5.0,2.9,-3.7,0.0
S=C(Nc1cccc(Cl)c1)N(CCCN1CCCC1)Cc1cccn1Cc1ccc(Cl)cc1,-0.3,-5.0,-0.6,53.4,19.9,96.0*
Cc1noc(C)c1C(=O)OC(C)C(=O)Nc1ccc(C(N)=O)cc1 (stereo unspecified),.,.,.,.,-3.2,-4.8
CCC(Oc1ccccc1)C(=O)Nc1ncc([N+](=O)[O-])s1 (stereo unspecified),1.2,93.9*,-21.7,42.8,19.9,16.5
CC(C)(C)c1ccccc1OCCOCCN1CCCCCC1,-1.1,-19.0,-29.8,56.3*,19.4,31.3
SMILES,HIF activator,Calb FLC,PolyA inh,T cruzi inh,Beta apoptosis,CSC inhib
CSc1ccc(/C=C/c2ccc3cccc(O)c3n2)cc1,2.5,3.1,-30.0,32.5,15.7,60.6
O=C(NCc1cccnc1)c1cc(-c2ccco2)on1,2.1,-6.0,-1.7,-11.8,100.8*,-9.2
CCn1nc(NS(=O)(=O)c2ccc(NC(C)=O)cc2)c2cc3cccc(C)c3nc21,51.2*,0.0,2.7,10.5,.,6.8
NC1=NC[C@H](Cc2ccc(O)cc2)N1CCCCC1CCCCC1,-3.4,34.7,-0.2,60.0*,101.8*,-25.9
O=c1nc(/C=C/c2cc([N+](=O)[O-])ccc2Cl)cc(C(F)(F)F)[nH]1,-0.2,89.4*,7.9,-19.7,-6.7,.
O=C(CN1C(=O)NC2(CCCCCC2)C1=O)NCc1ccccc1,.,.,.,.,3.6,-20.3
Cc1cc(=O)n2nc(N3CCC(C(=O)NCc4ccccc4Cl)CC3)sc2n1,-0.2,25.8,11.6,-0.7,-4.4,-3.7
CCOC(=O)/C(=N/Nc1ccc(OC)cc1)N1CCCc2ccccc21,0.3,-3.6,-13.0,26.6,7.5,75.4*
COc1ccc(C(=O)Oc2c(CN3CCOCC3)cc(Cl)c3cccnc23)cc1,-6.3,88.2*,-6.8,41.7,53.9,14.4
C[C@H](NS(=O)(=O)c1ccc2c(c1)OCCCO2)C(=O)N1CCN(Cc2ccc(C#N)cc2)CC1,.,.,.,.,-2.6,-12.9
O=C(CCC1CCCN(Cc2ccc3c(c2)CCO3)C1)NCc1ccc(F)c(F)c1 (stereo unspecified),-0.1,6.8,5.7,63.4*,3.9,-2.1
Cc1ccnn1CCC(=O)N1CCCC(CCC(=O)NCc2ccccc2F)C1 (stereo unspecified),3.0,-12.0,-0.7,4.8,-7.3,-3.0
Cc1ccc(S(=O)(=O)N2CCN(C(=O)COC(=O)CCOc3ccccc3)CC2)c(C)c1,.,.,.,.,-3.4,.
COc1ccc(Nc2nc(-c3cccs3)nc3ccccc23)cc1S(=O)(=O)N1CCOCC1,-0.1,-3.1,7.9,54.6*,28.6,38.1
O=C(Nc1ccc2c(c1)OCO2)c1cc(-c2cccc(O)c2)on1,0.2,-7.1,-1.7,4.2,6.8,100.2*
Cc1[nH]n(-c2ccc([N+](=O)[O-])cc2)c(=O)c1C=NCCN1CCN(C(=O)c2ccc(Br)cc2)CC1,0.1,-17.7,6.5,66.1*,41.6,48.1
Cc1cc(=O)oc2cc(OCC(=O)NC3CCCCC3)ccc12,-0.3,9.8,-11.8,-4.8,-11.7,.
COc1cccc(-c2cc3nc(-c4ccccc4)cc(N4CCCC(O)C4)n3n2)c1 (stereo unspecified),0.0,1.4,-34.4,37.0,13.0,90.2*
Cc1nc(N2CCC(C)CC2)c2c(C)c(C(=O)Nc3ccc(C(F)(F)F)cc3)sc2n1,-0.5,5.3,5.4,61.1*,13.7,29.8
C=C(C)Cn1c(SCC)nc2ccccc2c1=O,0.3,2.9,0.5,-0.3,0.3,39.9
O=C(CN1C(=O)CSc2ccc(S(=O)(=O)N3CCCCC3)cc21)NCc1ccccc1Cl,0.6,-3.0,-7.0,10.5,7.0,-6.5
CCOCCCNC(=O)CN1C(=O)NC(Cc2c[nH]c3ccccc23)C1=O (stereo unspecified),-0.6,9.4,18.5,-4.6,-0.9,-7.1
Cc1ccsc1/C=C/c1ccc2cccc(O)c2n1,1.5,28.8,-16.4,22.2,21.8,92.1*
